Active and inactive are the calls of the source. The calls are words filed in the database; no cut-off is given here.
Experiments:
[1] = Cytotoxicity against human 518A2 cells assessed as increase in ROS production at 5 uM after 72 hrs by NBT reduction assay relative to control; type: functional
Method in brief: (§1)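 NBT assay. HL-60 cells (0.5×10⁶/mL) or trypsinised 518A2 cells (5×10⁴/mL) pre-incubated 24 h at 37 °C, then given compound at a final 5 µM for 24 or 72 h. Medium removed; cells incubated with 0.1% NBT for 1 h (HL-60) or 4 h (518A2). Diformazan dissolved in 2 M KOH/DMSO; A630 read against 405 nm. Given as % of untreated controls; double quadruplicates.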

MCF7 [2] = assay: Cytotoxicity against human topotecan-resistant MCF7 cells after 48 hrs by MTT assay; type: functional, cell-based; conditions: MCF7, 48 h
Method in brief: (§2)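 MTT assay. Cells seeded and cultured 24 h, then exposed to compound for 24, 48 or 72 h. MTT added to a final 0.05% (HL-60, 518A2) or 0.1% (KB-V1, MCF-7) for 2 h. Formazan dissolved in 10% SDS/DMSO with 0.6% acetic acid; absorbance read at 570 nm against 630 nm background. Viability taken relative to untreated controls (100%). IC50 from concentration-response curves, mean ± SD of four independent experiments.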

[3] = Cytotoxicity against human 518A2 cells after 24 hrs by MTT assay; type: functional, cell-based; conditions: 518A2, 24 h; method in brief: as §2
HL-60 [4] = assay: Induction of apoptosis in human HL60 cells assessed as appearance of intact mitochondria in cytosol at 5 uM after 18 hrs using JC1 dye relative to control; type: functional
Method in brief: (§3)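 Mitochondrial membrane potential measured with JC-1. Cells exposed to 5 µM compound for 6 or 18 h, pelleted at 400 g, stained with 0.2× JC-1 at 37 °C for 15 min (HL-60) or 35 min (518A2), washed and resuspended in PBS. Red fluorescence (ex 585/em 590 nm) and green (ex 510/em 527 nm) read; red/green ratio relative to untreated controls (100%). Mean ± SD, four independent experiments.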

HL-60 [5] = assay: Induction of apoptosis in human HL60 cells assessed as increase of caspase 8 activity at 5 uM after 8 to 18 hrs by luminometric assay; type: functional, cell-based
Method in brief: (§4)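 HL-60 leukaemia cells were treated with test compound and sampled at intervals from 1 to 24 h. Protein was measured by Bradford. Caspase-9 (Caspase-Glo 8 for line 1) was read from a luminogenic peptide substrate as relative luminescence.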

HL-60 [6] = assay: Induction of apoptosis in human HL60 cells assessed as increase of caspase 3 activity at 5 uM after 8 to 18 hrs by luminometric assay; type: functional, cell-based
Method in brief: (§5)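 HL-60 and 518A2 cells treated with 5 µM compound and sampled at intervals from 1 to 24 h. Lysed in 50 mM Tris-HCl pH 7.4, 150 mM NaCl, 1% Triton X-100 with protease inhibitors for 15 min at 4 °C, spun at 800 g. Protein measured by Bradford. Caspase-3/7, -8 and -9 activities read with luminogenic peptide substrates; reported as relative luminescence.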

HL-60 [7] = assay: Cytotoxicity against human HL60 cells after 72 hrs by MTT assay; type: functional, cell-based; conditions: HL-60, 72 h; method in brief: as §2
HL-60 [8] = assay: Induction of apoptosis in human HL60 cells assessed as increase of caspase 9 activity at 5 uM measured up to 24 hrs by luminometric assay; type: functional, cell-based; method in brief: as §4
MCF7 [9] = assay: Cytotoxicity against human topotecan-resistant MCF7 cells after 24 hrs by MTT assay; type: functional, cell-based; conditions: MCF7, 24 h; method in brief: as §2
HL-60 [10] = assay: Cytotoxicity against human HL60 cells after 48 hrs by MTT assay; type: functional, cell-based; conditions: HL-60, 48 h; method in brief: as §2
HL-60 [11] = assay: Induction of apoptosis in human HL60 cells assessed as appearance of intact mitochondria in cytosol at 5 uM after 6 hrs using JC1 dye relative to control; type: functional; method in brief: as §3
[12] = Cytotoxicity against human vinblastine-resistant KBV1 cells after 72 hrs by MTT assay; type: functional, cell-based; conditions: KB-V1, 72 h; method in brief: as §2
HL-60 [13] = assay: Cytotoxicity against human HL60 cells assessed as increase in ROS production at 5 uM after 72 hrs by NBT reduction assay relative to control; type: functional; method in brief: as §1
518A2 [14] = assay: Induction of apoptosis in human 518A2 cells assessed as increase of ratio of Bax to Bcl-2 mRNA expression at 5 uM after 6 to 18 hrs by RT-PCR analysis; type: functional, cell-based
Method in brief: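 518A2 cells exposed to 5 µM compound for 6 h or 18 h. bax and bcl-2 mRNA quantified by real-time PCR, normalised to GAPDH, and expressed as the bax/bcl-2 ratio.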

HL-60 [15] = assay: Induction of apoptosis in human HL60 cells assessed as increase of ratio of Bax to Bcl-2 mRNA expression at 5 uM after 6 to 18 hrs by RT-PCR analysis; type: functional, cell-based
Method in brief: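 Real-time PCR of bax and bcl-2 mRNA in HL-60 cells after 6 h and 18 h exposure to test compound. Each gene was normalised to GAPDH, and the bax/bcl-2 expression ratio was reported.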

[16] = Cytotoxicity against human vinblastine-resistant KBV1 cells after 48 hrs by MTT assay; type: functional, cell-based; conditions: KB-V1, 48 h; method in brief: as §2
518A2 [17] = assay: Induction of apoptosis in human 518A2 cells assessed as appearance of intact mitochondria in cytosol at 5 uM after 6 hrs using JC1 dye relative to control; type: functional; method in brief: as §3
518A2 [18] = assay: Induction of apoptosis in human 518A2 cells assessed as appearance of intact mitochondria in cytosol at 5 uM after 18 hrs using JC1 dye relative to control; type: functional; method in brief: as §3
MCF7 [19] = assay: Cytotoxicity against human topotecan-resistant MCF7 cells after 72 hrs by MTT assay; type: functional, cell-based; conditions: MCF7, 72 h; method in brief: as §2
[20] = Cytotoxicity against human 518A2 cells assessed as increase in ROS production at 5 uM after 24 hrs by NBT reduction assay relative to control; type: functional; method in brief: as §1
HL-60 [21] = assay: Induction of apoptosis in human HL60 cells assessed as DNA ladder formation at 5 uM after 24 hrs by agarose gel electrophoresis; type: functional, cell-based
Method in brief: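 HL-60 cells incubated with 5 µM compound for 24 h, then examined for DNA ladder patterns.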

[22] = Cytotoxicity against human vinblastine-resistant KBV1 cells after 24 hrs by MTT assay; type: functional, cell-based; conditions: KB-V1, 24 h; method in brief: as §2
[23] = Cytotoxicity against human 518A2 cells after 48 hrs by MTT assay; type: functional, cell-based; conditions: 518A2, 48 h; method in brief: as §2
HL-60 [24] = assay: Cytotoxicity against human HL60 cells after 24 hrs by MTT assay; type: functional, cell-based; conditions: HL-60, 24 h; method in brief: as §2
HL-60 [25] = assay: Cytotoxicity against human HL60 cells assessed as increase in ROS production at 5 uM after 24 hrs by NBT reduction assay relative to control; type: functional; method in brief: as §1
[26] = Cytotoxicity against human 518A2 cells after 72 hrs by MTT assay; type: functional, cell-based; conditions: 518A2, 72 h; method in brief: as §2
HL-60 [27] = assay: Induction of apoptosis in human HL60 cells assessed as increase of caspase 9 activity at 5 uM after 12 hrs by luminometric assay; type: functional, cell-based; method in brief: as §4
518A2 [28] = assay: Induction of apoptosis in human 518A2 cells assessed as increase of caspase 8 activity at 5 uM after 6 hrs by luminometric assay; type: functional, cell-based; method in brief: as §5
518A2 [29] = assay: Induction of apoptosis in human 518A2 cells assessed as increase of caspase 3 activity at 5 uM after 8 hrs by luminometric assay; type: functional, cell-based; method in brief: as §5
HL-60 [30] = assay: Induction of apoptosis in human HL60 cells assessed as increase of caspase 8 activity at 5 uM after 24 hrs by luminometric assay; type: functional, cell-based; method in brief: as §5
HL-60 [31] = assay: Induction of apoptosis in human HL60 cells assessed as increase of caspase 3 activity at 5 uM after 18 hrs by luminometric assay; type: functional, cell-based; method in brief: as §5
HL-60 [32] = assay: Induction of apoptosis in human HL60 cells assessed as increase of caspase 8 activity at 5 uM after 12 hrs by luminometric assay; type: functional, cell-based; method in brief: as §5

| SMILES | Activity [1] [%] | IC50 (MCF7 [2]) [µM] | IC50 [3] [µM] | Activity (HL-60 [4]) [%] | IC50 (HL-60 [7]) [µM] | IC50 (MCF7 [9]) [µM] | IC50 (HL-60 [10]) [µM] | Activity (HL-60 [11]) [%] | IC50 [12] [µM] | Activity (HL-60 [13]) [%] | IC50 [16] [µM] | Activity (518A2 [17]) [%] | Activity (518A2 [18]) [%] | IC50 (MCF7 [19]) [µM] | Activity [20] [%] | IC50 [22] [µM] | IC50 [23] [µM] | IC50 (HL-60 [24]) [µM] | Activity (HL-60 [25]) [%] | IC50 [26] [µM] | other results |
| --- | --- | --- | --- | --- | --- | --- | --- | --- | --- | --- | --- | --- | --- | --- | --- | --- | --- | --- | --- | --- | --- |
| CC/C=C\C/C=C\C/C=C\CCCCCCCC(=O)N/N=C(\CO)[C@]1(O)Cc2c(O)c3c(c(O)c2[C@@H](O[C@H]2C[C@H](N)[C@H](O)[C@H](C)O2)C1)C(=O)c1c(OC)cccc1C3=O.Cl [DOXORUBICIN LINOLENOYLHYDRAZONE HYDROCHLORIDE] | 45.1 | 4.3 | 7.4 | 71 | 0.81 | 5.7 | 1.2 | 103 | 14 | 3 | 20.5 | 120 | 96 | 3.6 | 2.9 | 40.8 | 0.32 | 5.1 | 1 | 0.14 | Activity (HL-60 [5]): Active; Activity (HL-60 [6]): Active; Activity (HL-60 [8]): inactive; Activity (518A2 [14]): Active; Activity (HL-60 [15]): Active; Activity (HL-60 [21]): Active |
| CCCCC/C=C\C/C=C\CCCCCCCC(=O)N/N=C(\CO)[C@]1(O)Cc2c(O)c3c(c(O)c2[C@@H](O[C@H]2C[C@H](N)[C@H](O)[C@H](C)O2)C1)C(=O)c1c(OC)cccc1C3=O.Cl [DOXORUBICIN LINOLEYLHYDRAZONE HYDROCHLORIDE] | 2.3 | 20.3 | 2.9 | 87 | 3.8 | 40.5 | 2.8 | 88 | 19.7 | 1.4 | 18.7 | 80 | 97 | 9.9 | 1.6 | 29.6 | 1.8 | 5.6 | 0.4 | 1.6 | – |
| COc1cccc2c1C(=O)c1c(O)c3c(c(O)c1C2=O)C[C@@](O)(/C(CO)=N/NC(=O)CC(=O)O[C@@H]1C[C@H](C)CC[C@H]1C(C)C)C[C@@H]3O[C@H]1C[C@H](N)[C@H](O)[C@H](C)O1.Cl [DOXORUBICIN MENTHOXYCARBONYLACETYLHYDRAZONE HYDROCHLORIDE] | 16.2 | 3.8 | 0.71 | 36 | 0.23 | 8.4 | 0.26 | 76 | 10.3 | 11.2 | 18.4 | 93 | 61 | 2.7 | 3 | 17.8 | 0.54 | 0.57 | 3.8 | 0.14 | Activity (HL-60 [27]): Active; Activity (518A2 [28]): Active; Activity (518A2 [14]): Active; Activity (HL-60 [15]): Active; Activity (518A2 [29]): Active; Activity (HL-60 [30]): Active; Activity (HL-60 [21]): Active; Activity (HL-60 [31]): Active; Activity (HL-60 [32]): Active |
| CCCCCCCC/C=C\CCCCCCCC(=O)N/N=C(\CO)[C@]1(O)Cc2c(O)c3c(c(O)c2[C@@H](O[C@H]2C[C@H](N)[C@H](O)[C@H](C)O2)C1)C(=O)c1c(OC)cccc1C3=O.Cl [DOXORUBICIN OLEYLHYDRAZONE HYDROCHLORIDE] | 4.4 | 6.2 | 0.67 | 104 | 0.56 | 14.6 | 0.56 | 103 | 12.7 | 4 | 17.7 | 96 | 99 | 6.6 | 2.8 | 32.5 | 0.39 | 1.2 | 0.6 | 0.42 | – |

From ChEMBL document CHEMBL1157852, “Modulation of doxorubicin activity in cancer cells by conjugation with fatty acyl and terpenyl hydrazones” (Eur J Med Chem, 2010)
